# HSP90 inh – HSP90 refolding inhibition in rabbit reticulocyte lysate; luciferase refolding luminescence, 3 h; actives 0.91% (n = 290,000); AID 1789; inhibition, % at 5.6 µM;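 active = inhibition above the screen-wide mean plus 3 SD, computed separately per campaign, cut at about 16% in these data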;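 note: 0% = DMSO wells and 100% = 60 µM geldanamycin wells; inhibitors lower the luminescence because luciferase stays unfolded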
# STAT3 act – increases IL-6 driven STAT3 reporter signal; U3A cells, IL-6 STAT3-luciferase reporter, luminescence; 100% = signal with IL-6 EC80 alone; activation (% of control), % at 5.6 µM; actives 0.91% (n = 190,000); AID 871;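 active = activation above the screen-wide mean of compound activation plus 3 SD, cut at about 130% in these data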;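 note: 0% = background luminescence of wells with medium and substrate only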
#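 Test system: human U3A cells carrying STAT3-luciferase construct; control set: IL-6-only wells as 100% reference; timing: compound pre-incubation 1 h before IL-6, then 6 h stimulation at 37 °C; also added: IL-6 stimulus at 33 ng/mL final; evaluation: % activation versus median of IL-6-stimulated wells; detection: reporter luminescence signal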
# STAT3 inh – inhibitors of IL-6 induced STAT3 signaling | U3A cells, IL-6 STAT3-luciferase reporter, luminescence; host cell line lacks STAT1 | inhibition, % at 5.5 µM | actives 0.89% (n = 190,000);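 active = inhibition above the mean inhibition across all screened compounds plus 3 SD, cut at about 44% in these data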;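 note: 0% = DMSO only wells and 100% = 100 µM nifuroxazide control wells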
# PPC-1+TRAIL kill – kills PPC-1 cancer cells in the presence of TRAIL | PPC-1 cells + TRAIL, ATPLite viability luminescence | cell killing (% activity), % at 4 µM or 5 µM | actives 0.41% (n = 220,000) | AID 1443;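 active = cell killing above 50% in the first pass at 4 µM, then a duplicate retest at 5 µM averaging 50% or more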;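 note: plate controls were cells with TRAIL plus DMSO for no effect and medium-only wells lacking cells for full effect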
# C8 TRAIL sens – sensitizes caspase-8 expressing cells to TRAIL | AID 624354 | NB7+C8 cells + TRAIL, ATPlite viability luminescence | inhibition (viability loss, TRAIL sensitization), % at 10 µM | actives 1% (n = 360,000);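 active = compounds causing at least 50% loss of cell viability in the single-dose screen, relative to plate controls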
# STAT1 blocker – inhibitors of IFN-gamma induced STAT1 signaling; actives 0.35% (n = 200,000); AID 920; inhibition, % at 5.5 µM; NIH 3T3 STAT1-luciferase reporter, luminescence;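 active = inhibition above a set limit, the mean inhibition across all tested compounds plus 3 SD, cut at about 34% in these data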;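 note: 0% = IFN-gamma with DMSO and 100% = IFN-gamma with 300 µM nifuroxazide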
# * = called active by the depositor; nt = no result shown; ! = a repeat was not active. The list is not random: actives were taken first. Their share in the collection is about 2.3%.
SMILES,HSP90 inh,STAT3 act,STAT3 inh,PPC-1+TRAIL kill,C8 TRAIL sens,STAT1 blocker
CCn1c(C)cc(/C=C2/SC(=O)N(C(C)C(=O)OC)C2=O)c1C (stereo not given),-1.6,nt,nt,22.4,30.3,nt
O=C(CN1C(=O)c2ccccc2S1(=O)=O)c1ccccc1F,12.2,nt,nt,nt,46.3*,nt
CN(Cc1cnc2nc(N)nc(N)c2n1)c1ccc(C(=O)N[C@@H](CCC(=O)O)C(=O)O)cc1,nt,nt,nt,nt,84.6*!,nt
CCOC(=O)C1CCN(c2ccc([N+](=O)[O-])c(C(C)=O)c2)CC1,-1.0,96.2,8.6,10.8,-3.6,10.1
COc1ccc(NC(=O)COC(=O)/C=C/c2cnc3ccccc3n2)cc1,-1.5,86.5,20.9,19.0,9.0,2.1
Cc1ccc(Oc2ccc(S(=O)(=O)N3CCOCC3)cc2C(N)=O)cc1C,0.2,nt,nt,nt,-25.5,nt
O=C(CN1C(=O)c2ccccc2S1(=O)=O)c1ccc(F)cc1,2.0,nt,nt,-7.1,31.2,nt
Fc1ccc(-c2nc3n(n2)Cc2ccccc2-3)cc1,7.7,116.7,-14.8,2.4,57.3*,-14.7
Cc1cc(C)n2nnnc2c1C#N,2.6,105.4,1.4,23.6,-14.7,2.4
Cc1ccc(NC(=O)c2oc3ccccc3c2C)nc1,0.6,nt,nt,nt,-0.3,nt
Cn1c(O)c(C(C#N)=C2N=c3ccccc3=N2)c2ccccc21,0.1,134.7*,-34.1,20.7,-14.2,14.2
O=C(O)CSCC(=O)Nc1ccc(Cl)cc1C(F)(F)F,2.5,99.3,7.8,13.5,3.5,-0.4
O=C(NC(=S)Nc1ccccn1)c1ccco1,3.5,94.1,9.6,10.7,23.3,-35.8
COc1cc(C2CC(=O)NC(SCC(=O)Nc3ccccc3C)=C2C#N)ccc1O (stereo not given),-1.4,97.9,5.0,4.3,-1.7,-2.2
COc1ccc(-c2cc(=O)oc3c(C)c(OCC(=O)NCC4CCC(C(=O)O)CC4)ccc23)cc1 (stereo not given),3.9,nt,nt,nt,-12.2,nt
CCOc1ccc(OCC)c(NC(=O)C2CCN(c3nn4c(=O)cc(C)nc4s3)CC2)c1,1.9,89.6,16.6,13.0,66.8*,-2.6
Cc1ccccc1CS(=O)(=O)c1cnc2ccccc2n1,1.7,96.7,3.9,14.8,-13.3,4.0
C=CCOC(=O)C1=C(C)NC(SCC(N)=O)=C(C#N)C1c1cccs1 (stereo not given),2.2,106.6,-3.6,29.0,8.9,7.5
CC1=C(C(=O)OCC2CCCO2)C(c2coc3ccc(Cl)cc3c2=O)C2=C(CCCC2=O)N1 (stereo not given),-1.9,134.1*,-26.6,-0.9,-8.5,7.6
COC(=O)CSc1nc2cc(C)ccc2cc1C#N,-3.6,95.4,8.5,42.5,56.0*,-62.2
NS(=O)(=O)c1ccc(NC(=S)NCc2ccc3c(c2)OCO3)cc1,0.9,94.5,9.8,-11.2,-4.8,5.5
CCOc1ccc(C(=O)NNC(=O)CNC(=O)c2ccc(C)s2)cc1OC,nt,nt,nt,nt,-4.0,nt
CCCOc1ccc(-c2nc(N3CCN(C)CC3)c3ccccc3n2)cc1,6.4,nt,nt,nt,65.9*,nt
Cc1cc(=O)oc2ccc(OCC(=O)N3CCC(C)CC3)cc12,-0.8,135.1*,-34.9,-0.7,-5.5,1.2
CC(C)(C)C(=O)NCc1ccc(C(=O)CSc2nnc(C3CC3)n2C2CC2)s1,nt,nt,nt,nt,-6.6,nt
SMILES,HSP90 inh,STAT3 act,STAT3 inh,PPC-1+TRAIL kill,C8 TRAIL sens,STAT1 blocker
Cc1ccc(C2CC2c2n[nH]c(=S)n2-c2ccc(Cl)cc2)cc1 (stereo not given),6.2,93.0,7.0,-6.1,71.9*,6.6
Nc1ncnc(N)c1N=Nc1ccccc1,1.0,nt,nt,nt,65.9*,nt
N#CC(C#N)=C1C=CC=CN1/C(=C\c1ccccc1Cl)C(=O)c1ccccc1,0.6,95.4,13.2,29.3,16.1,35.1*
Cc1cc(C)cc(NC(=O)c2cc(C)n(Cc3cccs3)c2C)c1,2.7,nt,nt,42.0,51.1*,nt
Cc1ccc(NC2CCCN(C(=O)c3c(C)noc3C)C2)cc1C (stereo not given),2.1,nt,nt,nt,-12.8,nt
O=C(Cn1cnc([N+](=O)[O-])n1)N/N=C/c1cccc2ccccc12,-2.4,95.5,4.6,-7.2,-1.8,10.6
O=C(/C=C/[C@H]1O[C@@H](n2cnc3c(NC(=O)c4ccccc4)ncnc32)[C@H](O)[C@@H]1O)NCC1CCCO1 (stereo not given in full),nt,nt,nt,nt,54.2*,nt

# Compound activity deposited in PubChem BioAssay by several laboratories.
